Data as given in PubChem BioAssay AID504382 (The Scripps Research Institute Molecular Screening Center, 2011).
Among all 2,500 compounds or so, about 460 (18%) were called active. These entries were drawn from the full list. Unmarked numbers belong to inactive results.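 The calls were made as follows: active = mean activation above a cutoff of low control average plus 3 SD from the earlier screen (cut at about 12% in these data); inactive = the rest.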

assay: IANBD-channel fluorescence artefacts in buffer – biochemical, artefact control for cardiac RTF calcium sensitizer project, confirmation (AID 504382); conditions: IANBD fluorescence interference counterscreen, EC20 Ca2+, at 7.2 µM, stronger effect = higher value, scaled: EC20 calcium 0, EC100 calcium 100
Method in brief: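 Also added: EC20 calcium, 0.472 mM; dosing: single nominal 7.2 µM compound dose, 0.7% DMSO final; timing: 15 min, 25 °C; detection: fluorescence intensity, excitation 480 nm, emission 540 nm; replicates: each compound tested in triplicate wells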

Structure (SMILES) | fluorescence artifact activation
N/C(COc1cc(Cl)cc(Cl)c1)=N\O | 21.9% (active)
Cc1ccc(NC2OC(C(O)CO)C(O)C2O)cc1[N+](=O)[O-] (stereo not given) | 5.79%
COc1ccc(CNS(=O)(=O)c2cc(-c3cc(C)no3)ccc2OC)cc1OC | 2.41%
Cc1ccc(S(=O)(=O)N2CC(C(=O)O)=CC[C@H]2c2ccc(Cl)cc2)cc1 | 0.03%
C=CCOc1ccc(Br)cc1CNCC | 6.82%
O=C(/C=C/c1ccccc1[N+](=O)[O-])Nc1cccnc1 | 0.87%
C=CCn1c(C)c(/C=C/c2cc[n+](C)cc2)c2ccccc21 | 8.02%
CC(=O)Nc1ccc(N=Cc2nc(-c3ccc(C)cc3)oc2O)cc1 | 8.23%
NC(=O)c1c(NC(=O)c2ccccc2)sc2c1CCN(Cc1ccccc1)C2 | 37.1% (active)
CCOCCc1nnc(NC(=O)COC)s1 | 0.06%
CN1CCS/C1=C/C=C1/SC(=S)N(Cc2ccccc2)C1=O | -0.03%
CCOC(=O)c1cc2c(s1)-c1ccccc1CC2 | 0.55%
Cc1nnc(SCC(=O)NC(C)(C)C)n1C1CCCCC1 | 10.9%
Cc1ccc(Cn2c(Sc3nnc(C)s3)nc3c2c(=O)[nH]c(=O)n3C)cc1 | 42.6% (active)
CCOC(=O)Cc1csc(NC(=O)c2sc3nc4cc(C)ccc4cc3c2N)n1 | 19% (active)
Nc1c(C(=O)Nc2ccc(S(=O)(=O)N3CCCC3)cc2)sc2nc3ccc(OC(F)(F)F)cc3cc12 | 0.16%
CCN(CC)CCN1C(=O)c2cccc3cc(N)cc(c23)C1=O | 24.6% (active)
CC1=NN(c2ccc(Br)cc2)C(=O)/C1=C/c1ccc(-c2ccccc2C(=O)O)o1 | 0.09%
CCC1(O)C(=O)OCc2c1cc1n(c2=O)Cc2cc3cc(O)ccc3nc2-1 (stereo not given) | 0.27%
CSc1cccc(NC(=O)c2ccc(Cl)nc2)c1 | -0.04%
C=CCn1c(COc2cccc(C)c2)nnc1SCn1nnc2ccccc2c1=O | 0.03%
Cc1cc(Cl)ccc1OCC(=O)NCCOc1nc(N2CCOCC2)nc(N2CCOCC2)n1 | 0.1%
COc1cc(C(=O)Nc2ccc(Cl)c(C(F)(F)F)c2)cc(OC)c1OC | 0.1%
O=C(c1ccccc1)c1ccc(O)cc1O | 24.9% (active)
COc1ccc(C2=NS(=O)(=O)N(C)C(C(=O)NC3CCCC3)=C2)cc1 | -0.02%

Structure (SMILES) | fluorescence artifact activation
Cc1ccc[n+](-c2nc([O-])sc2C=O)c1 | 9.59%
Nc1ccc2c3c(cccc13)C(=O)N(c1ccccc1)C2=O | 0.18%
CC[C@@]1(O)C(=O)OCc2c1cc1n(c2=O)Cc2cc3c(CN(C)C)c(O)ccc3nc2-1 | 6.14%
Cc1cn2c(N)c(C=C3C=C(Cl)C(=O)C(Cl)=C3)c(=O)nc2s1 | 4.46%
O=C(CC1CCCC1)N1CCN(S(=O)(=O)c2ccccc2)CC1 | 0.13%
Cc1ccc(C(=O)NNC(=O)CSc2nnc(-c3ccncc3)n2-c2ccc(C)cc2)cc1 | 0.09%
CCN(CC)C(=S)SCC(=O)c1c(C)[nH]c2ccccc12 | 7.38%
C=CCN1C=CC(=C/C=C(/C#N)C(=O)OCC)C=C1 | -0.04%
COc1ccc(O)c(/C=C2/SC(=S)N(Cc3ccccc3)C2=O)c1 | 0.17%
COc1cc2c3nnc(-c4ccc(F)cc4)c-3cn(Cc3cccc(C)c3)c2cc1OC | 0.48%
CCOC(=O)C1=C(C)NC(C)=C(C(=O)OCC)C1c1ccco1 | 0.15%
Cc1cccc(C)c1NC(=O)CNC(=O)Cc1ccc(Br)cc1 | 0.05%
Cc1ccc(C2C(C(=O)c3cccs3)=C(O)C(=O)N2c2nnc(C)s2)cc1 (stereo not given) | 17.5% (active)
CCOc1ccccc1N1CCN(CC(=O)c2c(N)n(C)c(=O)n(C)c2=O)CC1 | 2.53%
C[C@H](CO)N1C[C@H](C)[C@@H](CN(C)S(=O)(=O)c2cccs2)Oc2c(NC(=O)Nc3ccc4c(c3)OCO4)cccc2C1=O | 2.08%
CCCCOc1cccc(C2C(C(=O)c3cccs3)=C(O)C(=O)N2Cc2cccnc2)c1 (stereo not given) | -0.01%
COc1ccc(NC(=O)Nc2cccnc2)c(OC)c1 | 0.16%
O=c1cc2c(c(-c3ccccc3)n1Cc1ccccc1)[C@H](CCO)NC2 | 0.32%
COc1ccc(-c2nnc(SCC(=O)c3ccc[nH]3)n2-c2ccccc2)cc1 | 0.12%
COc1ccc(NC(=O)CSc2nncc3ccccc23)cc1 | 0.15%
CCN(CC)c1ccc(/C=c2\sc3nnc(-c4ccccc4Cl)n3c2=O)cc1 | 13.8% (active)
CN1CCC/C1=C1/C(=O)N(c2ccccc2)N=C1NC(=O)Nc1cccc(Cl)c1 | 0.05%
Cc1noc(NS(=O)(=O)c2ccc(NC(=O)CSc3nc4c(cc3C#N)CCC4)cc2)c1C | 0.31%
Cc1[nH]nc2c1C(c1cc(Br)cs1)C(C#N)=C(N)O2 (stereo not given) | 0.04%
NS(=O)(=O)c1cccc(NC(=O)CCc2ccc(S(=O)(=O)N3CCOCC3)cc2)c1 | 31.3% (active)
